In PMC4467241 (Clinical Pharmacology in Drug Development, 2014):
Like-named read-outs stand apart in the source and are kept apart here. Marks after values point to notes of the source that are not given here.

Assays:
[1] = format: in vivo, human; settings: for CL/F / AUC(0-t) / AUC(0-inf) / Cmax / half-life / tmax: plasma; for AUC(0-t) / AUC(0-inf) / Cmax / half-life / tmax: human, po; for AUC(0-t): AUC0–t; for AUC(0-inf): AUC0–∞
Method in brief: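 Heparinised plasma was taken predose and at 0.5–48 h, spun within 30 min and stored at −70 °C. Parent and metabolite were measured by SPE LC–MS/MS; noncompartmental AUC, with ANOVA on log values giving geometric-mean ratio and 90% CI.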

[2] = cited from earlier work
[3] = 10 mg, MTX 10 mg oral alone (Day 1), N = 1
[4] = 12.5 mg, MTX 12.5 mg oral alone (Day 1), N = 1
[5] = 17.5 mg, MTX 17.5 mg oral alone (Day 1), N = 1
[6] = MTX 12.5 mg oral + Apremilast 30 mg Q12H (Day 8), N = 1
[7] = MTX 17.5 mg oral + Apremilast 30 mg Q12H (Day 8), N = 1
[8] = methotrexate in plasma, ANOVA, N = 15
[9] = methotrexate in plasma, all dose groups, N = 15, acceptance range 80–125%

SMILES: CN(Cc1cnc2nc(N)nc(N)c2n1)c1ccc(C(=O)N[C@@H](CCC(=O)O)C(=O)O)cc1 [MTX, methotrexate, reference compound]
- CL/F ([1]; MTX 10 mg oral alone (Day 1), N = 1): 120 mL/min
- CL/F ([1]; MTX 12.5 mg oral alone (Day 1), N = 1): 88 mL/min
- CL/F ([1]; MTX 17.5 mg oral alone (Day 1), N = 1): 129 mL/min
- CL/F ([1]; MTX 20 mg oral alone (Day 1), N = 6, arithmetic mean (SD)): 122 (33.7) mL/min
- AUC(0-t) [1, 3]: 1390 ng·h/mL
- AUC(0-inf) [1, 3]: 1380 ng·h/mL
- Cmax [1, 3]: 323 ng/mL
- half-life ([1]; 10 mg, t1/2, MTX 10 mg oral alone (Day 1), N = 1): 3.5 h
- tmax [1, 3]: 1.45 h
- AUC(0-t) [1, 4]: 2360 ng·h/mL
- Cmax [1, 4]: 528 ng/mL
- half-life ([1]; 12.5 mg, t1/2, MTX 12.5 mg oral alone (Day 1), N = 1): 3.6 h
- tmax [1, 4]: 1 h
- AUC(0-t) [1, 5]: 2250 ng·h/mL
- Cmax [1, 5]: 646 ng/mL
- half-life ([1]; 17.5 mg, t1/2, MTX 17.5 mg oral alone (Day 1), N = 1): 5.6 h
- tmax [1, 5]: 1 h
- AUC(0-t) [1, 6]: 3020 ng·h/mL
- AUC(0-t) [1, 7]: 2270 ng·h/mL
- AUC(0-inf) [1, 6]: 3010 ng·h/mL
- Cmax [1, 6]: 669 ng/mL
- Cmax [1, 7]: 565 ng/mL
- half-life ([1]; t1/2, MTX 12.5 mg oral + Apremilast 30 mg Q12H (Day 8), N = 1): 3.2 h
- tmax [1, 6]: 2.07 h
- tmax [1, 7]: 1 h
- Intra-subject CV% of AUC0–∞ ([1]; methotrexate in plasma, ANOVA, N = 14): 11.19%
- Intra-subject CV% of AUC0–t [1, 8]: 10.57%
- Intra-subject CV% of Cmax [1, 8]: 11.07%
- AUC0–∞ ratio of geometric means (“methotrexate + apremilast”/“methotrexate”) ([1]; methotrexate in plasma, all dose groups, N = 14, acceptance range 80–125%): 100.39
- tmax median difference (“MTX + Apremilast” − “MTX”) ([1]; methotrexate in plasma, all dose groups, N = 15, Hodges–Lehmann): 0.235 ^d hr
- AUC0–t ratio of geometric means (“methotrexate + apremilast”/“methotrexate”) [1, 9]: 99.90
- Cmax ratio of geometric means (“methotrexate + apremilast”/“methotrexate”) [1, 9]: 99.49
- 90% CI for Cmax, AUC0–t and AUC0–∞ versus FDA acceptance range of 80–125% ([1]; methotrexate with versus without apremilast): within the acceptance range for equivalency
- Fraction metabolized to 7-hydroxy methotrexate [2]: ~10%
